The values below come from ChEMBL document CHEMBL3758150, “Discovery and SAR of N-(1-((substituted piperidin-4-yl)methyl)-3-methoxypiperidin-4-yl)-2-methoxybenzamide derivatives: 5-Hydroxytryptamine receptor 4 agonist as a potent prokinetic agent” (Eur J Med Chem, 2016).

Each structure is given as a SMILES string. A value given as a limit tells only on which side of the number the result lay.

Data set [1] deals with 5-hydroxytryptamine receptor 4 (Homo sapiens, UniProt Q13639). Put plainly: Displacement of [3H]-GR113808 from human 5-HT4 receptor expressed in African green monkey COS7 cell membranes after 30 mins by liquid scintillation counting analysis. More on the design: species or system COS-7. The essentials: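 Membranes from Cos-7 cells expressing human 5-HT4: cells washed in PBS, pelleted, then resuspended in ice-cold 50 mM HEPES pH 7.4 and spun at 40,000 g for 30 min at 4 °C. Nonspecific binding was set with 10 μM 5-HT. IC50 came from linear regression of the displacement curve.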

For data set [2], the system named is Rattus norvegicus. In words: Induction of gastric emptying rate in Sprague-Dawley rat at 5 mg/kg, iv administered prior to feeding measured after 30 mins. It is filed as functional, Stomach.
Data set [3] addresses 5-hydroxytryptamine receptor 4 (Rattus norvegicus, UniProt Q62758). Put plainly: Agonist activity at 5-HT4 receptor in rat esophageal thoracic muscularis mucosae assessed as carbachol-induced contraction. The method in brief: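 The distal 1.2 cm of rat esophagus was equilibrated 60 min in Krebs–Henseleit, washed every 15 min, with isometric force recording. Tissue was precontracted with 3 μM carbachol, then given a cumulative relaxation curve to 5-HT. After a wash and 60 min recovery it was recontracted and a test-compound curve run. Potency is relative to 5-HT in the same preparation.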

Data set [4] can be described thus: Tmax in rat at 5 mg/kg, po. It is filed as ADME, organism-based. Particulars: in vivo.
For data set [5], the system named is Rattus norvegicus. Put plainly: Induction of gastric emptying rate in Sprague-Dawley rat at 5 mg/kg, iv administered prior to feeding along with cisplatin injection measured after 40 mins. It is filed as functional, Stomach. The method in brief:
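Male Sprague-Dawley rats (220–250 g) were fasted 18 h with water available. A 2 mL semisolid meal was given 30 min after drug, together with cisplatin 5 mg/kg i.v. Gastric emptying was determined 40 min later from stomach weights versus 0-time controls: [1 − test/control] × 100.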

Data set [6] in a line: Half life in rat at 5 mg/kg, po. It counts as ADME, organism-based. The following applies: in vivo.
Data set [7] relates to Rattus norvegicus. Put plainly: AUCinfinity in rat at 5 mg/kg, po. It counts as ADME, organism-based. More on the design: dose 5 mg/kg, time infinity, route oral. Particulars: in vivo.
Data set [8] in a line: Cmax in rat at 5 mg/kg, po. It is filed as ADME, organism-based. More on the design: dose 5 mg/kg, route oral. The following applies: in vivo.
The target in data set [9] is Voltage-gated inwardly rectifying potassium channel KCNH2 (Homo sapiens, UniProt Q12809). In words: Inhibition of human ERG channel by fluorescence polarization assay. (In general: Polarisation of emitted light reports the rotation of a fluorescent probe.)
A short description of data set [10]: Solubility of the compound in distilled water. It counts as physicochemical.

Chain of 5-hydroxytryptamine receptor 4 (Rattus norvegicus, UniProt Q62758) (Q62758 whole entry): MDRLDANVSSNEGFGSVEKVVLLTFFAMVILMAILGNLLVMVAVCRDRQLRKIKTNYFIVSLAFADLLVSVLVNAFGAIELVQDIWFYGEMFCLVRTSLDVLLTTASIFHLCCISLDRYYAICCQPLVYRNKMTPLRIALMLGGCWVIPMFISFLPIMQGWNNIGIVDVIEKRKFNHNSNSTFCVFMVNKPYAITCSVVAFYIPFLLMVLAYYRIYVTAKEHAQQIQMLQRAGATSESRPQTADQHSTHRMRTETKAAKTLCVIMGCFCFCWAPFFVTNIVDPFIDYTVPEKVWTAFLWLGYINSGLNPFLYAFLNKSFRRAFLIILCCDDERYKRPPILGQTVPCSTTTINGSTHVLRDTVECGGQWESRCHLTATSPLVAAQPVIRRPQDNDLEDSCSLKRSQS
Chain of 5-hydroxytryptamine receptor 4 (Homo sapiens, UniProt Q13639) (Q13639 whole entry): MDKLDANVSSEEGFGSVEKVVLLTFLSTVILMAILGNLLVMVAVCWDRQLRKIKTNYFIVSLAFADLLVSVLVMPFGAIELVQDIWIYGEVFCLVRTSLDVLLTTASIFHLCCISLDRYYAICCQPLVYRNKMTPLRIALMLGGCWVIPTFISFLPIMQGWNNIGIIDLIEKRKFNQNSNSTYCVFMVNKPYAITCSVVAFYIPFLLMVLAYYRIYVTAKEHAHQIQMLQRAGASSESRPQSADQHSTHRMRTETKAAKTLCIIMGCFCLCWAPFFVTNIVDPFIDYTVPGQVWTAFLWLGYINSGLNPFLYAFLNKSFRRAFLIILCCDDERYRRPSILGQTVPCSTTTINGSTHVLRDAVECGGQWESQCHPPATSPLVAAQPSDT
Chain of Voltage-gated inwardly rectifying potassium channel KCNH2 (Q12809 whole entry): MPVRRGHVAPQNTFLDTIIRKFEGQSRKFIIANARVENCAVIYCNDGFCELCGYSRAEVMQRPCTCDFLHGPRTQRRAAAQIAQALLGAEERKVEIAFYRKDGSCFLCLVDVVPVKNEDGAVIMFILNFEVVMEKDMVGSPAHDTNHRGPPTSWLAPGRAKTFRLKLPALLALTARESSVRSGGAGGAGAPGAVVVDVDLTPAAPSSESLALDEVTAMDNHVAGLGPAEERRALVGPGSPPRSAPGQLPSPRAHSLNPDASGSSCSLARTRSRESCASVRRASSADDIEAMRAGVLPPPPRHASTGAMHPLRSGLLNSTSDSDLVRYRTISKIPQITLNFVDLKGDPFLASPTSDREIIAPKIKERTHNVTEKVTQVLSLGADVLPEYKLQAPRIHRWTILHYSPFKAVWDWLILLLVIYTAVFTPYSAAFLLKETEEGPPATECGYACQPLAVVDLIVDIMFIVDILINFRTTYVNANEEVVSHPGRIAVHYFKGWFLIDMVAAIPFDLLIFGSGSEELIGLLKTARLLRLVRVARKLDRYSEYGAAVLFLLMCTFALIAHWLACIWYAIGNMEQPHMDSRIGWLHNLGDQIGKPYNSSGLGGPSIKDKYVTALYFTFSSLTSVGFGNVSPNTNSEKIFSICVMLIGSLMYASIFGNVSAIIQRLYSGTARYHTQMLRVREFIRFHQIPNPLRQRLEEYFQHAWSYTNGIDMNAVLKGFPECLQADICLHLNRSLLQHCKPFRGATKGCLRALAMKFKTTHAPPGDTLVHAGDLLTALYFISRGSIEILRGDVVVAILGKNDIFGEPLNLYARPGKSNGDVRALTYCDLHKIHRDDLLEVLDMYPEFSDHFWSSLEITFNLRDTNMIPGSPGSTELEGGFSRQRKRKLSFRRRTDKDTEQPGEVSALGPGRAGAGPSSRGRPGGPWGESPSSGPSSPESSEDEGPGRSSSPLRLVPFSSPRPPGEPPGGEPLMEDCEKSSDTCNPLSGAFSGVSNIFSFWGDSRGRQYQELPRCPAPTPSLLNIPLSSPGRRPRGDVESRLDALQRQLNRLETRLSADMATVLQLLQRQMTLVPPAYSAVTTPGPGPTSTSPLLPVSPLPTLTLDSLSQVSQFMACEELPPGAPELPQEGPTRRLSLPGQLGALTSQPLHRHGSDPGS

One may read the IC50 as the midpoint of a concentration-inhibition curve. In [1], `COc1cc(N)c(Cl)cc1C(=O)N[C@H]1CCN(CCC(=O)N2CCCC2)C[C@H]1OC` (relative stereo) registered an IC50 of 920 nM.
Usually EC50 stands for the concentration needed to bring the measured effect to its halfway point. In the data set with Rattus norvegicus [2], `CCC(=O)N1CCC(CN2CC[C@H](NC(=O)c3cc(Cl)c(N)cc3OC)[C@H](OC)C2)CC1` (relative stereo) showed an Activity of 57.8%. The IC50 in [1] stood at 329 nM. The EC50 in data set [3] is 380 nM.
A word on the Tmax: it is the time at which the peak concentration occurs. As usually defined, the half-life is the time needed for the level to fall by half in the phase considered. For orientation: AUC means the area under the concentration-time curve, a measure of exposure. The term Cmax denotes the highest concentration seen after dosing. Consider `COc1cc(N)c(Cl)cc1C(=O)N[C@H]1CCN(CC2CCN(C(=O)C(C)(C)C)CC2)C[C@H]1OC` (relative stereo), for which the Activity with Rattus norvegicus [2] amounted to 56.4%; with Rattus norvegicus [5], 56.6%. This compound registered an IC50 in data set [1] of 118 nM. The Tmax in data set [4] came to 15 min. For the same compound, the EC50 in data set [3] is 100 nM. The compound also gave a half-life in data set [6] of 46.2 min. Moreover, the AUC in the data set with Rattus norvegicus [7] came out at 263 ng·h/mL. This compound returned a Cmax in [8] of 345 ng/mL.
For `COc1cc(N)c(Cl)cc1C(=O)N[C@H]1CCN(CCCn2ncnn2)C[C@H]1OC`, the IC50 in data set [1] was 1120 nM; in data set [9], more than 10000 nM.
In the data set with Rattus norvegicus [2], `CCCC(=O)N1CCC(CN2CC[C@H](NC(=O)c3cc(Cl)c(N)cc3OC)[C@H](OC)C2)CC1` (relative stereo) registered an Activity of 48.6%. The same compound displayed an IC50 in [1] of 178 nM.
The like results for `COc1cc(N)c(Cl)cc1C(=O)N[C@H]1CCN(CC2CCN(C(=S)C(C)C)CC2)C[C@H]1OC` (relative stereo) were, in that order, 67.3% and 155 nM.
In the case of `COc1cc(N)c(Cl)cc1C(=O)N[C@H]1CCN(CC2CCN(C(=O)CC(C)C)CC2)C[C@H]1OC` (relative stereo), the Activity in the data set on Rattus norvegicus [2] was determined as 54.3%.
In turn, `COc1cc(N)c(Cl)cc1C(=O)N[C@H]1CCN(CCC(=O)N2CCCCC2)C[C@H]1OC` (relative stereo) gave an IC50 in data set [1] of 560 nM. Further, the EC50 in data set [3] is 1050 nM.
For `CCC(=O)N1CCC(CCN2CC[C@H](NC(=O)c3cc(Cl)c(N)cc3OC)[C@H](OC)C2)CC1` (relative stereo), the IC50 in data set [1] was 805 nM.
Compound `COc1cc(N)c(Cl)cc1C(=O)N[C@H]1CCN(CCCn2ccnc2)C[C@H]1OC` (relative stereo) showed an IC50 in [1] of 1160 nM. In [3], the EC50 was 251 nM.
Regarding `COc1cc(N)c(Cl)cc1C(=O)N[C@H]1CCN(CC2CCN(C(C)=O)CC2)C[C@H]1OC` (relative stereo), in the data set on Rattus norvegicus [2], the Activity is recorded as 39.5%. Besides, the IC50 in [1] was found to be 592 nM.
The solubility is how much of the substance goes into solution per volume. As for `COc1cc(N)c(Cl)cc1C(=O)N[C@H]1CCN(CC2CCN(C(=O)C(C)C)CC2)C[C@H]1OC.O=C(O)/C=C\C(=O)O`, the solubility in data set [10] was more than 10 mg/mL.
Still for that read-out and setting: then `Br.COc1cc(N)c(Cl)cc1C(=O)N[C@H]1CCN(CC2CCN(C(=O)C(C)C)CC2)C[C@H]1OC`, with less than 5 mg/mL.
Compound `COc1cc(N)c(Cl)cc1C(=O)N[C@H]1CCN(CCn2cccc2)C[C@H]1OC` (relative stereo) had an IC50 in data set [1] of 5760 nM.
For `COC(=O)N1CCC(CN2CC[C@H](NC(=O)c3cc(Cl)c(N)cc3OC)[C@H](OC)C2)CC1` (relative stereo), the Activity with Rattus norvegicus [2] was 56.2%. In data set [1], this compound showed an IC50 of 190 nM.
In the case of `COc1cc(N)c(Cl)cc1C(=O)N[C@H]1CCN(CCCn2cncn2)C[C@H]1OC` (relative stereo), the IC50 in [1] came out at 1270 nM; in [9], 7710 nM. Further, in data set [3], the EC50 is 708 nM.
In turn, `COc1cc(N)c(Cl)cc1C(=O)N[C@H]1CCN(CCC(=O)N2CCOCC2)C[C@H]1OC` (relative stereo) displayed an IC50 in [1] of 954 nM.
As for `COc1cc(N)c(Cl)cc1C(=O)N[C@@H]1CCN(CC2CCN(C(=O)C(C)C)CC2)C[C@@H]1OC`, the Activity in the data set on Rattus norvegicus [2] was 61.7%. Further, the IC50 in data set [1] amounted to 68 nM.
The matching figures for `COc1cc(N)c(Cl)cc1C(=O)N[C@H]1CCN(CC2CCN(C(=O)N(C)C)CC2)C[C@H]1OC` (relative stereo): 46% and 52 nM.
`COc1cc(N)c(Cl)cc1C(=O)N[C@H]1CCN(CC2CCN(C(=O)C(C)C)CC2)C[C@H]1OC.O=C(O)CC(O)(CC(=O)O)C(=O)O` had a solubility in data set [10] of more than 30 mg/mL.
In [1], `COc1cc(N)c(Cl)cc1C(=O)N[C@H]1CCN(CCCn2cccc2)C[C@H]1OC` (relative stereo) showed an IC50 of 648 nM. For the same compound, the EC50 in data set [3] was 676 nM.
`CCC(=S)N1CCC(CN2CC[C@H](NC(=O)c3cc(Cl)c(N)cc3OC)[C@H](OC)C2)CC1` (relative stereo) yielded an Activity in the data set on Rattus norvegicus [2] of 61%. Moreover, the IC50 in data set [1] amounted to 593 nM.
With `COc1cc(N)c(Cl)cc1C(=O)N[C@H]1CCN(CC2CCN(C(=O)C(C)C)CC2)C[C@H]1OC`, in the data set on Rattus norvegicus [2], the Activity is 56.5%. Also, in data set [1], the IC50 was more than 10000 nM.
The matching figures for `CCOC(=O)N1CCC(CN2CC[C@H](NC(=O)c3cc(Cl)c(N)cc3OC)[C@H](OC)C2)CC1`: 55.9% and 377 nM.
The like results for `CCCOC(=O)N1CCC(CN2CC[C@H](NC(=O)c3cc(Cl)c(N)cc3OC)[C@H](OC)C2)CC1` (relative stereo) were, in that order, 57.7% and 134 nM.
In the case of `COc1cc(N)c(Cl)cc1C(=O)N[C@H]1CCN(CCCOc2ccc(F)cc2)C[C@H]1OC` (relative stereo) [REL-CISAPRIDE], the values for the Activity in the data set on Rattus norvegicus [2] and in the data set with Rattus norvegicus [5] were 57.1% and 57.2%, respectively. Further, the Tmax in data set [4] stood at 15 min. In data set [6], this compound had a half-life of 88.8 min. Also, the AUC in the data set on Rattus norvegicus [7] was found to be 142 ng·h/mL. The same compound registered a Cmax in data set [8] of 104 ng/mL.
With `COc1cc(N)c(Cl)cc1C(=O)N[C@H]1CCN(CC2CCN(C(=O)C(C)C)CC2)C[C@H]1OC.O=C(O)C(O)C(O)C(=O)O`, in data set [10], the solubility is more than 30 mg/mL.
The same measure, in the same setting: in the case of `COc1cc(N)c(Cl)cc1C(=O)N[C@H]1CCN(CC2CCN(C(=O)C(C)C)CC2)C[C@H]1OC.Cl` it was more than 15 mg/mL.
For the compound `COc1cc(N)c(Cl)cc1C(=O)N[C@H]1CCN(CC2CCN(C(=O)NC(C)C)CC2)C[C@H]1OC` (relative stereo), the Activity with Rattus norvegicus [2] was found to be 59.9%. This compound showed an IC50 in [1] of 73 nM.
`COc1cc(N)c(Cl)cc1C(=O)N[C@H]1CCN(CCC(=O)N2CCC(Cc3ccccc3)CC2)C[C@H]1OC` (relative stereo) displayed an IC50 in data set [1] of 66 nM. In data set [3], the EC50 is 6030 nM.
The matching figures for `CCC(=O)N1CCCC(CN2CC[C@H](NC(=O)c3cc(Cl)c(N)cc3OC)[C@H](OC)C2)C1` (relative stereo): 493 nM and 1550 nM.
Take `COc1cc(N)c(Cl)cc1C(=O)N[C@H]1CCN(CC2CCN(C(=O)C(C)C)CC2)C[C@H]1OC.CS(=O)(=O)O`: the solubility in data set [10] is more than 10 mg/mL.
